{"source": "ChEMBL document CHEMBL4619819", "about": "“Toward the Target: Tilorone, Quinacrine, and Pyronaridine Bind to Ebola Virus Glycoprotein” (ACS Med Chem Lett, 2020)", "key": {"[1]": {"assay": "Binding affinity to Ebola virus glycoprotein assessed as dissociation constant incubated for 20 to 30 mins by microscale thermophoresis", "parameters": "species or system Ebolavirus", "summary_of_the_method": "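EBOV glycoprotein amine-labelled with RED-NHS dye, 2.5 nM final in 10 mM MES pH 5.0, 150 mM NaCl, 170 mM sodium malonate pH 5.2, plus 0.05% Tween 20 and 10 mM BME. 16-point 2-fold series from 250 μM to 7.629 nM, 2.5% DMSO final. Incubated 20–30 min. MST run at 20% excitation, high power, 23.0 °C, in quadruplicate. Kd from mass-action fit of Fnorm, with aggregated or outlier traces removed.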"}, "[2]": {"system": "Ebolavirus", "assay": "Antiviral activity against Ebolavirus infected in human HeLa cells assessed as reduction in viral replication incubated for 48 hrs by luminescence based assay", "type": "functional, organism-based", "details": "Orthoebolavirus; call rule not given here"}}}
{"smiles": "CN(C)CCOc1ccc(/C(=C(/CCCl)c2ccccc2)c2ccccc2)cc1", "note": "[TOREMIFENE]", "values": [{"measurement": "Kd", "setting": "[1]; read-out: Kd", "result": 24.8, "unit": "µM"}]}
{"smiles": "CCN(CC)CCCC(C)Nc1c2ccc(Cl)cc2nc2ccc(OC)cc12", "note": "(centres undefined) [QUINACRINE]", "values": [{"measurement": "IC50", "setting": "[2]", "result": "1050 to 1480", "unit": "nM"}, {"measurement": "Kd", "setting": "[1]; read-out: Kd", "result": 7.55, "unit": "µM"}]}
{"smiles": "CCN(CC)CCOc1ccc2c(c1)C(=O)c1cc(OCCN(CC)CC)ccc1-2", "note": "[TILORONE]", "values": [{"measurement": "IC50", "setting": "[2]", "result": "1140 to 1480", "unit": "nM"}, {"measurement": "Kd", "setting": "[1]; read-out: Kd", "result": 0.731, "unit": "µM"}]}
{"smiles": "C[C@H]1[C@H](OC(=O)CCC(=O)O)O[C@@H]2O[C@@]3(C)CC[C@H]4[C@H](C)CC[C@@H]1[C@@]24OO3", "note": "[ARTESUNATE]", "values": [{"measurement": "Kd", "setting": "[1]", "result": "Not Active"}]}
{"smiles": "NC(=O)c1nc(F)cnc1O", "note": "[FAVIPIRAVIR]", "values": [{"measurement": "Kd", "setting": "[1]", "result": "Not Active"}]}
{"smiles": "COc1ccc2nc3cc(Cl)ccc3c(Nc3cc(CN4CCCC4)c(O)c(CN4CCCC4)c3)c2n1", "note": "[PYRONARIDINE]", "values": [{"measurement": "IC50", "setting": "[2]", "result": "820 to 1300", "unit": "nM"}, {"measurement": "Kd", "setting": "[1]; read-out: Kd", "result": 7.34, "unit": "µM"}]}
